# ChEMBL document CHEMBL4196116, “3-Aryl-1,2,4-oxadiazole Derivatives Active Against Human Rhinovirus” (ACS Med Chem Lett, 2018)
# Key:
# [1] = Metabolic stability in rat liver microsomes assessed as parent compound remaining at 1 uM after 30 mins in presence of NADPH by LC/MS/MS analysis; type: ADME, microsome; settings: read-out: Stability
# How it was run: (§1)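 Phase I metabolic stability in rat or human liver microsomes, reported as % parent remaining after 30 min. Buspirone serves as reference. Values are mean ± SD of at least three independent experiments.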
# [2] = Metabolic stability in human liver microsomes assessed as parent compound remaining at 1 uM after 30 mins in presence of NADPH by LC/MS/MS analysis; type: ADME, microsome; settings: read-out: Stability; how it was run: as §1
# rhinovirus B14 = test: Antiviral activity against Human rhinovirus B14 infected in human H1HeLa cells assessed as inhibition of viral replication after 3 days by MTT assay; type: functional, organism-based; settings: Rhinovirus B, H1-HeLa, 72 h
# How it was run: (§2)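 Anti-rhinovirus EC50 against hRV-B14, -A21 and -A71 determined in H1HeLa cells. Read-out is MTT cell viability. EC50 is the concentration that inhibits viral replication by 50%. Pleconaril serves as reference.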
# rhinovirus A21 = test: Antiviral activity against Human rhinovirus A21 infected in human H1HeLa cells assessed as inhibition of viral replication after 3 days by MTT assay; type: functional, organism-based; settings: Rhinovirus A, H1-HeLa, 72 h; how it was run: as §2
# [3] = Antiviral activity against Human rhinovirus A71 infected in human H1HeLa cells assessed as inhibition of viral replication after 3 days by MTT assay; type: functional, cell-based; settings: Rhinovirus A, H1-HeLa, 72 h; how it was run: as §2
# [4] = Cytotoxicity against human H1HeLa cells assessed as reduction in cell viability after 3 days by MTT assay; type: cell-based, H1-HeLa
# [5] = AUCt in Sprague-Dawley rat at 5 mg/kg, iv by LC/MS/MS analysis; type: ADME, organism-based; settings: in vivo
# How it was run: (§3)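 Male Sprague–Dawley rats, n = 3, given 5 mg·kg–1 intravenously or 10 mg·kg–1 orally. Plasma deproteinized in acetonitrile and assayed by LC–MS/MS. Parameters derived from concentration–time data by noncompartmental analysis. Values reported as mean ± standard deviation.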
# [6] = Volume of distribution at steady state in Sprague-Dawley rat at 5 mg/kg, iv by LC/MS/MS analysis; type: ADME, organism-based; settings: in vivo, read-out: Vdss; how it was run: as §3
# [7] = Tmax in Sprague-Dawley rat at 10 mg/kg, po by LC/MS/MS analysis; type: ADME, organism-based; settings: in vivo; how it was run: as §3
# [8] = Terminal half life in Sprague-Dawley rat at 10 mg/kg, po by LC/MS/MS analysis; type: ADME, organism-based; settings: in vivo, read-out: beta t1/2 (converted); how it was run: as §3
# [9] = Oral bioavailability in Sprague-Dawley rat at 10 mg/kg by LC/MS/MS analysis; type: ADME, organism-based; settings: in vivo; how it was run: as §3
# [10] = AUC (infinity) in Sprague-Dawley rat at 10 mg/kg, po by LC/MS/MS analysis; type: ADME, organism-based; parameters: dose 10 mg/kg, time infinity, route oral; settings: in vivo; how it was run: as §3
# [11] = Cmax in Sprague-Dawley rat at 10 mg/kg, po by LC/MS/MS analysis; type: ADME, organism-based; parameters: dose 10 mg/kg, route oral; settings: in vivo; how it was run: as §3
# [12] = Clearance in Sprague-Dawley rat at 5 mg/kg, iv by LC/MS/MS analysis; type: ADME, organism-based; settings: in vivo; how it was run: as §3
# [13] = AUC (infinity) in Sprague-Dawley rat at 5 mg/kg, iv by LC/MS/MS analysis; type: ADME, organism-based; parameters: dose 5 mg/kg, route intravenous, time infinity; settings: in vivo; how it was run: as §3
# [14] = Terminal half life in Sprague-Dawley rat at 5 mg/kg, iv by LC/MS/MS analysis; type: ADME, organism-based; settings: in vivo, read-out: beta t1/2 (converted); how it was run: as §3
# [15] = AUCt in Sprague-Dawley rat at 10 mg/kg, po by LC/MS/MS analysis; type: ADME, organism-based; settings: in vivo; how it was run: as §3
Compound,EC50 (rhinovirus B14) [nM],EC50 (rhinovirus A21) [nM],EC50 [3] [nM],CC50 at 72 h [4] [nM],other results
CNC(=O)c1cc(Oc2ccc3c(C)c(C(=O)OC(C)C)sc3c2)ccn1,,,,,"remaining at 0.5 h, 1 µM [1]: 1%; remaining at 0.5 h, 1 µM [2]: 42.7%"
CNC(=O)c1cc(Oc2ccc(-c3noc(CC(C)C)n3)cc2)ccn1,> 23400,2200,340,23400,
CNC(=O)c1cc(Oc2cccc(-c3noc(CC(C)C)n3)c2)ccn1,> 19100,2700,370,19100,
CNC(=O)c1cc(Oc2ccc(-c3noc(COC)n3)cc2)ccn1,8300,2100,1700,63400,
CNC(=O)c1cc(Oc2c(C)cc(-c3noc(C(C)C)n3)cc2C)ccn1,300,69,11,7400,"remaining at 0.5 h, 1 µM [1]: 37.1%; remaining at 0.5 h, 1 µM [2]: 61.1%"
CNC(=O)c1cc(Oc2ccc(-c3noc(C4CC4)n3)cc2)ccn1,520,400,50,32300,
Cc1cc(-c2noc(C(C)C)n2)cc(C)c1Oc1ccnc(C(=O)N(C)C)c1,> 1800,> 1800,> 1800,1800,
CNC(=O)c1cc(Oc2cccc(-c3noc(C(C)C)n3)c2)ccn1,12800,2100,150,54200,
CNC(=O)c1cc(Oc2ccc(-c3noc(C(C)C)n3)cc2)ccn1,73,380,34,16100,
CNC(=O)c1cc(Oc2ccc3c(C)c(-c4noc(C)n4)sc3c2)ccn1,650,59,61,> 100000,
CNC(=O)c1cc(Oc2ccc(-c3noc(C(C)C)n3)cc2C)ccn1,73,29,2.5,8900,"remaining at 0.5 h, 1 µM [1]: 35.1%; remaining at 0.5 h, 1 µM [2]: 9.9%"
CNC(=O)c1cc(Oc2ccc3c(C)c(-c4noc(C5CC5)n4)sc3c2)ccn1,470,60,31,6800,
CNC(=O)c1cc(Oc2ccc(-c3noc(C)n3)cc2)ccn1,33700,8700,1600,> 100000,
CC(C)c1nc(-c2ccc(Oc3ccnc(C(=O)N(C)C)c3)cc2)no1,280,> 9000,> 9000,9000,
CNC(=O)c1cc(Oc2cccc(-c3noc(COC)n3)c2)ccn1,> 100000,40300,2000,> 100000,
CCc1nc(-c2ccc(Oc3ccnc(C(=O)NC)c3)cc2)no1,1100,130,31,43700,
CNC(=O)c1cc(Oc2ccc(-c3noc(C4CC4)n3)cc2C)ccn1,340,400,12,20000,
CNC(=O)c1cc(Oc2ccc3cc(-c4noc(C)n4)ccc3c2)ccn1,1700,110,8.4,6900,
CCc1nc(-c2sc3cc(Oc4ccnc(C(=O)NC)c4)ccc3c2C)no1,430,77,14,5200,
CNC(=O)c1cc(Oc2ccc(-c3noc(C(F)(F)F)n3)cc2)ccn1,9300,> 35000,1600,35000,
CNC(=O)c1cc(Oc2ccc(-c3noc(C(C)C)n3)nc2)ccn1,11500,39100,6700,> 100000,
CNC(=O)c1cc(Oc2ccc(-c3noc(C(C)C)n3)c(C)c2)ccn1,66,22,3.7,30500,"AUC(0-t) [5]: 31300 ng·h/mL; Vd [6]: 0.611 L/kg; remaining at 0.5 h, 1 µM [1]: 59.6%; Tmax [7]: 2.7 h; half-life [8]: 3.2 h; bioavailability [9]: 27.8%; AUC(0-inf) [10]: 17400 ng·h/mL; Cmax [11]: 3900 ng/mL; clearance [12]: 2.63 mL/min/kg; AUC(0-inf) [13]: 31800 ng·h/mL; half-life [14]: 4.6 h; AUC(0-t) [15]: 17400 ng·h/mL; remaining at 0.5 h, 1 µM [2]: 40.7%"
CNC(=O)c1cc(Oc2ccc3c(C)c(-c4noc(C(C)C)n4)sc3c2)ccn1,73,300,13,5500,"remaining at 0.5 h, 1 µM [1]: 99.2%; remaining at 0.5 h, 1 µM [2]: 69.8%"
CNC(=O)c1cc(Oc2ccc3c(C)c(-c4noc(C(F)(F)F)n4)sc3c2)ccn1,2000,990,300,> 100000,
Cc1cc(-c2noc(C(C)C)n2)ccc1Oc1ccnc(C(=O)N(C)C)c1,490,> 1400,> 1400,1400,
CCc1nc(-c2ccc(Oc3ccnc(C(=O)NC)c3)c(C)c2)no1,390,230,3.9,25200,
O=C1CC2(CCCC2)CC(=O)N1CCCCN1CCN(c2ncccn2)CC1 [BUSPIRONE],,,,,"remaining at 0.5 h, 1 µM [1]: 0.1%; remaining at 0.5 h, 1 µM [2]: 3.5%"
Cc1cc(CCCOc2c(C)cc(-c3noc(C(F)(F)F)n3)cc2C)on1 [PLECONARIL],92,,9.4,,
